Results from ChEMBL document CHEMBL1134767, “Structural basis of binding of high-affinity ligands to protein kinase C: prediction of the binding modes through a new molecular dynamics method and evaluation by site-directed mutagenesis” (J Med Chem, 2001).
pKi: −log10 of the molar value.

Legend:
[1] = target: Protein kinase C delta type (Mus musculus, UniProt P28867, F243G); test: Displacement of [3H]PDBu from protein kinase C delta C1b domain mutant (F13G)
Outline: (§1)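 PKCδ C1b domain, wild type or sequence-confirmed point mutant, expressed as a GST-fusion protein in E. coli and used purified or as total lysate. Incubated 5 min at 18 °C with [3H]PDBu, […] phosphatidylserine, 1 mM EGTA and varied unlabeled ligand. Protein was precipitated with 35% poly(ethylene glycol) and centrifuged, and supernatant and pellet radioactivity counted. Ki was calculated from final ligand concentrations.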

[2] = target: Protein kinase C delta type (Mus musculus, UniProt P28867, L250G); test: Displacement of [3H]PDBu from protein kinase C delta C1b domain mutant (L20G); outline: as §1
Protein kinase C delta type (Mus musculus, UniProt P28867, L250G), sequence (P28867 whole entry L250G, the tested form may be a part): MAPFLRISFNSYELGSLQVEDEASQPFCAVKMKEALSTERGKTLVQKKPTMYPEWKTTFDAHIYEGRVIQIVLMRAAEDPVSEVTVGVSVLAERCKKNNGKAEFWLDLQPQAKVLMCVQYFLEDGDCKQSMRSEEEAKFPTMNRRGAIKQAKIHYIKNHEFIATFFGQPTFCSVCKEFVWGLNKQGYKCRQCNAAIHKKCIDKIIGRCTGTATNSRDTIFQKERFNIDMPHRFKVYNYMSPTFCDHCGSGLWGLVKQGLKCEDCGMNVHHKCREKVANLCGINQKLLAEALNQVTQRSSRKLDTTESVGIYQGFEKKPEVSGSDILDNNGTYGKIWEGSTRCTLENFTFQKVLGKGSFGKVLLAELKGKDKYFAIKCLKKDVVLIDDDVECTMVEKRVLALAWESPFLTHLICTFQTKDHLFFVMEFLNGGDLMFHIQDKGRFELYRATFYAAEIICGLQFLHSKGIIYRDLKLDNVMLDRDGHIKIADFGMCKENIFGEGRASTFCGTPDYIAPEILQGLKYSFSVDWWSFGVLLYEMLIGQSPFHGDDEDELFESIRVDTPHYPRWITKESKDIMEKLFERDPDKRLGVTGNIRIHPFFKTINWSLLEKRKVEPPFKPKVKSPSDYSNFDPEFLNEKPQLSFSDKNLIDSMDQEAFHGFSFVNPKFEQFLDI

[3] = target: Protein kinase C delta type (Mus musculus, UniProt P28867, P241G); test: Displacement of [3H]-PDBu from protein kinase C delta C1b domain mutant (P11G); outline: as §1
Protein kinase C delta type (Mus musculus, UniProt P28867, P241G), sequence (P28867 whole entry P241G, the tested form may be a part): as the sequence (P28867 whole entry L250G, the tested form may be a part) above, with P241G, G250L counted along it

[4] = target: Protein kinase C delta type (Mus musculus, UniProt P28867, Q257V); test: Displacement of [3H]PDBu from protein kinase C delta C1b domain mutant (Q27V); outline: as §1
Protein kinase C delta type (Mus musculus, UniProt P28867, Q257V), sequence (P28867 whole entry Q257V, the tested form may be a part): as the sequence (P28867 whole entry L250G, the tested form may be a part) above, with G250L, Q257V counted along it

[5] = target: Protein kinase C delta type (Mus musculus, UniProt P28867, T242G); test: Displacement of [3H]PDBu from protein kinase C delta C1b domain mutant (T12G); outline: as §1
Protein kinase C delta type (Mus musculus, UniProt P28867, T242G), sequence (P28867 whole entry T242G, the tested form may be a part): as the sequence (P28867 whole entry L250G, the tested form may be a part) above, with T242G, G250L counted along it

[6] = target: Protein kinase C delta type (Mus musculus, UniProt P28867, T8G); test: Displacement of [3H]PDBu from protein kinase C delta C1b domain mutant (T8G); outline: as §1
Protein kinase C delta type (Mus musculus, UniProt P28867, T8G), sequence (P28867 whole entry, looked up, stated change not applied, the tested form may be a part): as the sequence (P28867 whole entry L250G, the tested form may be a part) above, with G250L counted along it

[7] = target: Protein kinase C delta type (Mus musculus, UniProt P28867); test: Displacement of [3H]PDBu from protein kinase C delta C1b domain (Wild type); outline: as §1
Protein kinase C delta type (Mus musculus, UniProt P28867), sequence (P28867 whole entry, the tested form may be a part): as the sequence (P28867 whole entry L250G, the tested form may be a part) above, with G250L counted along it

[8] = target: Protein kinase C delta type (Mus musculus, UniProt P28867, W252G); test: Displacement of [3H]PDBu from protein kinase C delta C1b domain mutant (W22G)
Protein kinase C delta type (Mus musculus, UniProt P28867, W252G), sequence (P28867 whole entry W252G, the tested form may be a part): as the sequence (P28867 whole entry L250G, the tested form may be a part) above, with G250L, W252G counted along it

Protein kinase C delta type (Mus musculus, UniProt P28867, F243G), sequence (P28867 whole entry F243G, the tested form may be a part): as the sequence (P28867 whole entry L250G, the tested form may be a part) above, with F243G, G250L counted along it

Compound | pKi [1] | pKi [2] | pKi [3] | pKi [4] | pKi [5] | pKi [6] | pKi [7] | pKi [8]
CC(C)[C@H]1C(=O)N[C@H](CO)Cc2c[nH]c3cccc(c23)N1C [INDOLACTUM] | 7.96 | 7.18 | 5.15 | 5.96 | 7.60 | 6.18 |  | 
CC1=CC23C(=O)[C@@H](C=C(CO)[C@@H](O)[C@]2(O)[C@H]1OC(=O)c1ccccc1)[C@H]1[C@@H](C[C@H]3C)C1(C)C | 9.82 | 8.97 | 7.97 | 8.85 | 9.14 | 8.50 | 9.89 | 
CCCC(=O)O[C@@H]1[C@@H](C)[C@@]2(O)[C@@H](C=C(CO)C[C@]3(O)C(=O)C(C)=C[C@@H]23)[C@@H]2C(C)(C)[C@]12OC(=O)CCC | 9.09 | 8.18 | 6.68 | 7.85 | 8.91 | 7.74 | 9.45 | 7.60
C=C(C)[C@@]12OC3(c4ccccc4)O[C@@H]1[C@@H]1C4O[C@]4(CO)[C@@H](O)[C@]4(O)C(=O)C(C)=C[C@H]4[C@@]1(O3)[C@H](C)[C@H]2OC(=O)/C=C/c1ccccc1 (stereo partly drawn) [THYMELEATOXIN] | 8.11 | 7.95 | 6.38 | 7.33 | 7.72 | 7.06 | 8.57 | 
